The test system of assay [1] is Plasmodium falciparum. The experiment in a line: Intrinsic antimalarial activity against chloroquine-resistant Plasmodium falciparum NHP4559 harboring CRT K76T mutant assessed as reduction in parasite viability at 500 nM. The format is functional, organism-based.
The subject of assay [2] is Plasmodium falciparum. The experiment in a line: Intrinsic antimalarial activity against chloroquine-sensitive Plasmodium falciparum HB3 isolate MRA-155 assessed as reduction in parasite viability at 500 nM. The format is functional, organism-based.
The subject of assay [3] is Plasmodium falciparum K1. The experiment in a line: Inhibition of CRT CVIET haplotype mutant in Plasmodium falciparum K1 isolate MRA-159 infected in erythrocytes assessed as chloroquine-coumarin probe accumulation at 10 uM after 10 hrs by Hoechst 33342 staining based flow cytometry (reference value: 35.57 +/- 3.84%). The format is cell-based. The arrangement: scale not given: the % may be the effect or the level left. The essentials: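 Infected erythrocyte cultures at 2.5% hematocrit and 7–12% parasitemia, synchronized to late-ring/early-trophozoite stage, were incubated with chloroquine-coumarin probe plus test agent for 10 h at 37 C. Cells were then washed, resuspended in PBS and read by flow cytometry (405 nm excitation, 450/50 filter). Hoechst-stained duplicate wells set parasitemia. Uptake = % infected erythrocytes fluorescent. Controls: PBS (negative), desipramine and parent compound (positive). ≥3 independent experiments; mean ± SEM.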
Background: A flow cytometer gives signals particle by particle.

In assay [4] the test system is Plasmodium falciparum. The experiment in a line: Intrinsic antimalarial activity against chloroquine/artemisinin-resistant Plasmodium falciparum ARS272 harboring CRT K76T mutant assessed as reduction in parasite viability at 500 nM. The format is functional, organism-based.
For assay [5], the system named is Plasmodium falciparum. Nature of the assay: Intrinsic antimalarial activity against intermediate chloroquine-resistant Plasmodium falciparum 7G8 isolate MRA-154 harboring CRT SVMNT haplotype mutant assessed as reduction in parasite viability at 500 nM. The format is functional, organism-based.
Assay [6] relates to Plasmodium falciparum. Nature of the assay: Intrinsic antimalarial activity against chloroquine-resistant Plasmodium falciparum K1 isolate MRA-159 harboring CRT CVIET haplotype mutant assessed as reduction in parasite viability at 500 nM. The format is functional, organism-based.
Assay [7] relates to Plasmodium falciparum. The experiment in a line: Intrinsic antimalarial activity against chloroquine-sensitive Plasmodium falciparum 3D7 isolate MRA-102 assessed as reduction in parasite viability at 500 nM. The format is functional, organism-based.
In assay [8] the test system is Plasmodium falciparum. Nature of the assay: Intrinsic antimalarial activity against chloroquine/artemisinin-resistant Plasmodium falciparum NHP4773 harboring CRT K76T mutant assessed as reduction in parasite viability at 500 nM. The format is functional, organism-based.
In assay [9] the test system is Plasmodium falciparum. The experiment in a line: Intrinsic antimalarial activity against chloroquine-resistant Plasmodium falciparum Dd2 isolate MRA-156 harboring CRT K76T mutant assessed as reduction in parasite viability at 500 nM. The format is functional, organism-based.
Assay [10] concerns Plasmodium falciparum. Nature of the assay: Intrinsic antimalarial activity against chloroquine/artemisinin-resistant Plasmodium falciparum ARS233 harboring CRT K76T mutant assessed as reduction in parasite viability at 500 nM. The format is functional, organism-based.

The text below walks through data of ChEMBL document CHEMBL4428038, “Overcoming chloroquine resistance in malaria: Design, synthesis and structure-activity relationships of novel chemoreversal agents” (Eur J Med Chem, 2016).

Activity calls are given as the source filed them. The calls are words filed in the database; no cut-off is given here.

On to `NCC(CCN1CCCCC1)(c1ccccc1)c1ccccc1`, for which the outcome in assay [1], in assay [2], in assay [4], in [5], in assay [6] and in [7] was inactive. Further, the outcome in assay [8], in assay [9] and in assay [10] was inactive. Besides, the Activity in assay [3] amounted to 61%.
`OC1(c2ccc(Cl)cc2)CCNCC1`: the outcome in assay [1], in [2], in [4], in assay [5], in assay [6] and in [7] was inactive. Moreover, the result in assay [8], in assay [9] and in assay [10] was inactive. Besides, the Activity in assay [3] worked out at 27.5%.
On to `N#CC(CCN1CCC(N)CC1)(c1ccccc1)c1ccccc1`, for which the outcome in [1], in assay [2], in [4], in assay [5], in assay [6] and in assay [7] was inactive. The result in assay [8], in assay [9] and in assay [10] was inactive. Further, the Activity in [3] turned out to be 58%.
Regarding `O=C1C2CCN(CC2)C1Cc1ccccc1` (stereo unspecified), the outcome in assay [1], in [2], in assay [4], in assay [5], in assay [6] and in assay [7] was inactive. The result in [8], in assay [9] and in assay [10] was inactive. For the same compound, the Activity in assay [3] came to 34.7%.
With `c1ccc(CNC2C3CCN(CC3)C2Cc2ccccc2)cc1` (mixture of isomers), the outcome in assay [1], in [2], in assay [4], in assay [5], in assay [6] and in assay [7] was inactive. For the same compound, the outcome in assay [8], in assay [9] and in assay [10] was inactive. Besides, the Activity in assay [3] was 74.4%.
`N#CC(CCN1CCC(O)(c2ccc(Cl)cc2)CC1)(c1ccccc1)c1ccccc1`: the result in assay [1], in assay [2], in assay [4], in [5], in [6] and in [7] was inactive. Besides, the outcome in assay [8], in [9] and in assay [10] was inactive. Moreover, the Activity in assay [3] is 25.9%.
In the case of `CC(C)(C)OC(=O)N1CCCC(NCc2ccccc2I)C1` (stereo unspecified), the outcome in assay [1], in assay [2], in [4], in assay [5], in assay [6] and in [7] was inactive. Also, the result in [8], in [9] and in assay [10] was inactive. For the same compound, the Activity in assay [3] amounted to 40.5%.
`CNCCCN1c2ccccc2CCc2ccccc21`: in assay [3], the Activity was found to be 78.8%.
